{"data": "Measurements from different studies", "Palmitoyl-protein thioesterase 1": "Palmitoyl-protein thioesterase 1 (Homo sapiens, UniProt P50897)", "Transmembrane protease serine 6": "Transmembrane protease serine 6 (Homo sapiens, UniProt Q8IU80)", "EGFR": "Epidermal growth factor receptor (EGFR, Homo sapiens, UniProt P00533)"}
{"SMILES": "O=C(O)CCCc1c[nH]c2ccccc12", "target": "Palmitoyl-protein thioesterase 1", "read-out": "enzyme activity", "action": "inhibitor", "tested at": "125 µM", "measurement": "inhibition", "result": "14%"}
{"SMILES": "C[C@H](O)[C@@H](NC(=O)[C@H](Cc1cscn1)NC(=O)CCc1ccccc1)C(=O)N[C@@H](CCCNC(=N)N)C(=O)c1nc2ccccc2s1", "target": "Transmembrane protease serine 6", "read-out": "enzyme activity", "action": "inhibitor", "tested at": "0.1 µM", "measurement": "remaining activity", "result": "10%"}
{"SMILES": "Cc1ncc(CN2CCN(Cc3ccccn3)CC2)c2cc(C(=O)c3ccc4c(c3)OCCO4)oc12", "target": "Epidermal growth factor receptor (EGFR, Homo sapiens, UniProt P00533, L858R/T790M)", "read-out": "enzyme activity", "action": "inhibitor", "technique": "ADP detection", "tested at": "1 µM", "measurement": "inhibition", "result": "65 to 75%"}
{"SMILES": "CC(C)(NC(=O)[C@H](Cc1cscn1)NC(=O)CCc1ccccc1)C(=O)N[C@@H](CCCNC(=N)N)C(=O)c1nc2ccccc2s1", "target": "Transmembrane protease serine 6", "read-out": "enzyme activity", "action": "inhibitor", "tested at": "0.1 µM", "measurement": "remaining activity", "result": "22%"}
{"SMILES": "COc1cc(-c2cncc3c2CN(C)Cc2cc(N4CCNCC4)ccc2-3)cc(OC)c1OC", "target": "Wee1-like protein kinase (WEE1, Homo sapiens, UniProt P30291)", "read-out": "enzyme activity", "action": "inhibitor", "tested at": "1 µM", "measurement": "remaining activity", "result": "95%"}
{"SMILES": "CC1([C@H](NC(=O)[C@H](Cc2cscn2)NC(=O)CCc2ccccc2)C(=O)N[C@@H](CCCNC(=N)N)C(=O)c2nc3ccccc3s2)CC1", "target": "Transmembrane protease serine 6", "read-out": "enzyme activity", "action": "inhibitor", "tested at": "0.1 µM", "measurement": "remaining activity", "result": "36%"}
{"SMILES": "C=CCc1ccc(O)c(O)c1", "target": "Palmitoyl-protein thioesterase 1", "read-out": "enzyme activity", "action": "inhibitor", "tested at": "625 µM", "measurement": "inhibition", "result": "15.1%"}
{"SMILES": "Cc1ncc(CN2CCc3ccccc3C2)c2cc(C(=O)c3ccc4c(c3)OCCO4)oc12", "target": "EGFR", "read-out": "enzyme activity", "action": "inhibitor", "technique": "ADP detection", "tested at": "1 µM", "measurement": "inhibition", "result": "90 to 100%"}
{"SMILES": "CCCCCCCCCCCCCCCC(=O)O", "target": "Palmitoyl-protein thioesterase 1", "read-out": "enzyme activity", "action": "inhibitor", "tested at": "125 µM", "measurement": "inhibition", "result": "42.4%"}
{"SMILES": "Cc1ccc2c(-c3cc4c(CN5CCN(Cc6ccccn6)CC5)cnc(C)c4o3)cc(=O)oc2c1", "target": "EGFR", "read-out": "enzyme activity", "action": "inhibitor", "technique": "ADP detection", "tested at": "1 µM", "measurement": "inhibition", "result": "60 to 80%"}
{"SMILES": "CNc1ncc2c(/C=C/C(=O)N3CCC(OC)CC3)nn(Cc3cccc(C(F)(F)F)c3)c2n1", "target": "Protein kinase C delta type (PRKCD, Homo sapiens, UniProt Q05655)", "read-out": "enzyme activity", "action": "inhibitor", "technique": "radiometric", "tested at": "1 µM", "measurement": "remaining activity", "result": "99%"}
{"SMILES": "O=C(CCn1c(=O)ccc2ccccc21)N1CCOCC1", "target": "EGFR", "read-out": "enzyme activity", "action": "inhibitor", "tested at": "10 µM", "measurement": "inhibition", "result": "86.8%"}
{"SMILES": "N=C(N)NCCC[C@H](NC(=O)[C@@H](NC(=O)[C@H](Cc1cscn1)NC(=O)CCc1ccccc1)c1ccccc1)C(=O)c1nc2ccccc2s1", "target": "Transmembrane protease serine 6", "read-out": "enzyme activity", "action": "inhibitor", "tested at": "0.1 µM", "measurement": "remaining activity", "result": "6%"}
{"SMILES": "Cc1ncc(CNCc2ccco2)c2cc(-c3cc(=O)oc4cc5c(cc34)CCC5)oc12", "target": "EGFR", "read-out": "enzyme activity", "action": "inhibitor", "technique": "ADP detection", "tested at": "1 µM", "measurement": "inhibition", "result": "0 to 40%"}
{"SMILES": "O=C1O[C@H]2[C@@H]3OC(=O)c4cc(O)c(O)c(O)c4-c4c(O)c(O)c5oc(=O)c6c(c(O)c(O)c7oc(=O)c4c5c76)-c4c(cc(O)c(O)c4O)C(=O)OC[C@H]3OC(O)[C@@H]2OC(=O)c2cc(O)c(O)c(O)c2-c2c1cc(O)c(O)c2O (mixture of isomers)", "target": "Palmitoyl-protein thioesterase 1", "read-out": "enzyme activity", "action": "inhibitor", "tested at": "125 µM", "measurement": "inhibition", "result": "51.3%"}
{"SMILES": "Cc1cc([C@@H](C)Nc2ccccc2C(=O)O)c2nc(N3CCC(F)(F)CC3)c(C#N)c(=O)n2c1", "target": "Mitogen-activated protein kinase 8 (MAPK8, Homo sapiens, UniProt P45983)", "read-out": "binding", "technique": "competition with immobilised ligand", "tested at": "10 µM", "measurement": "remaining binding", "result": "100%"}
{"SMILES": "C/C=C\\c1ccc(O)c(OC)c1", "target": "Palmitoyl-protein thioesterase 1", "read-out": "enzyme activity", "action": "inhibitor", "tested at": "312 µM", "measurement": "inhibition", "result": "22.2%"}
{"SMILES": "N=C(N)NCCC[C@H](NC(=O)[C@H](CCC1CCCCC1)NC(=O)[C@H](Cc1cscn1)NC(=O)CCc1ccccc1)C(=O)c1nc2ccccc2s1", "target": "Transmembrane protease serine 6", "read-out": "enzyme activity", "action": "inhibitor", "tested at": "0.1 µM", "measurement": "remaining activity", "result": "5%"}
{"SMILES": "[H]/N=C(\\N/C(=N/[H])Nc1ccc(Cl)cc1)NC(C)C", "target": "Palmitoyl-protein thioesterase 1", "read-out": "enzyme activity", "action": "inhibitor", "tested at": "125 µM", "measurement": "inhibition", "result": "-0.79%"}
{"SMILES": "N=C(N)NCCC[C@H](NC(=O)[C@@H](NC(=O)[C@H](Cc1cscn1)NC(=O)CCc1ccccc1)C1CCCCC1)C(=O)c1nc2ccccc2s1", "target": "Transmembrane protease serine 6", "read-out": "enzyme activity", "action": "inhibitor", "tested at": "0.1 µM", "measurement": "remaining activity", "result": "5%"}
{"SMILES": "NC(=O)N[C@@H](CCC(=O)O)C(=O)O", "target": "Palmitoyl-protein thioesterase 1", "read-out": "enzyme activity", "action": "inhibitor", "tested at": "125 µM", "measurement": "inhibition", "result": "40.4%"}
{"SMILES": "CC(C)(C)c1ccc(C[C@H](NC(=O)[C@H](Cc2cscn2)NC(=O)CCc2ccccc2)C(=O)N[C@@H](CCCNC(=N)N)C(=O)c2nc3ccccc3s2)cc1", "target": "Transmembrane protease serine 6", "read-out": "enzyme activity", "action": "inhibitor", "tested at": "0.1 µM", "measurement": "remaining activity", "result": "98%"}
{"SMILES": "C=C1C(=O)O[C@H]2[C@H]1CC/C(C)=C/CC[C@@]1(C)O[C@@H]21", "target": "Palmitoyl-protein thioesterase 1", "read-out": "enzyme activity", "action": "inhibitor", "tested at": "125 µM", "measurement": "inhibition", "result": "-5.16%"}
{"SMILES": "CCC[C@H](NC(=O)[C@H](Cc1cscn1)NC(=O)CCc1ccccc1)C(=O)N[C@@H](CCCNC(=N)N)C(=O)c1nc2ccccc2s1", "target": "Transmembrane protease serine 6", "read-out": "enzyme activity", "action": "inhibitor", "tested at": "0.1 µM", "measurement": "remaining activity", "result": "30%"}
{"SMILES": "C=CC(=O)N1CCC(COCC(=O)N2CCN(c3nc(-c4cnc(N)nc4C(F)F)nc(N4CCOC[C@@H]4C)n3)CC2)CC1", "target": "Serine/threonine-protein kinase B-raf (BRAF, Homo sapiens, UniProt P15056, V600E)", "read-out": "binding", "technique": "competition with immobilised ligand", "tested at": "1 µM", "measurement": "remaining binding", "result": "81%"}
